Laboratory results published in ChEMBL document CHEMBL4038284, “Synthesis of novel quinoline-based 4,5-dihydro-1H-pyrazoles as potential anticancer, antifungal, antibacterial and antiprotozoal agents” (Eur J Med Chem, 2017).
≈ marks a conversion by molar mass, not a printed value. Calls of active or inactive are those of the source. The rule behind the calls is not given here.

Experiments:
BT-549 = assay: Growth inhibition of human BT549 cells at 10 uM incubated for 48 hrs by sulforhodamine B assay; format: functional, cell-based
In short: (§1)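 NCI 60-cell-line screen at a single 10 µM dose. Cells in RPMI-1640 with 5% FBS and 2 mM L-glutamine, pre-incubated 24 h, then treated for 48 h at 37 °C. TCA fixation, sulforhodamine B staining, absorbance at 515 nm. Percentage growth calculated against time-zero and untreated controls.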

A498 = assay: Growth inhibition of human A498 cells at 10 uM incubated for 48 hrs by sulforhodamine B assay; format: functional, cell-based; in short: as §1
NCI-H522 = assay: Growth inhibition of human NCI-H522 cells at 10 uM incubated for 48 hrs by sulforhodamine B assay; format: functional, cell-based
In short: (§2)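 NCI 60-line panel, single 10 μM dose. Cells were grown in RPMI-1640 with 5% FBS and 2 mM L-glutamine and pre-incubated 24 h before compound addition (DMSO stock). Exposure was 48 h at 37 °C, 5% CO2. Cells were fixed with cold TCA (10% final), stained with 0.4% SRB, bound dye dissolved in 10 mM Tris base, A515 read. Growth was taken relative to time-zero and untreated control plates.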

NCI-H23 = assay: Growth inhibition of human NCI-H23 cells at 10 uM incubated for 48 hrs by sulforhodamine B assay; format: functional, cell-based; in short: as §2
SK-MEL-28 = assay: Growth inhibition of human SK-MEL-28 cells at 10 uM incubated for 48 hrs by sulforhodamine B assay; format: functional, cell-based
In short: (§3)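 NCI-60 single-dose screen at 10 µM for 48 h. Cells were grown in RPMI-1640 with 5% FBS and 2 mM L-glutamine and preincubated 24 h before compound. Time-zero plates were TCA-fixed at compound addition. After exposure, cells were TCA-fixed, stained with SRB and read at 515 nm. Percentage growth was calculated against time-zero and untreated-control absorbances.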

Candida albicans [1] = assay: Growth inhibition of Candida albicans ATCC 10231 at 125 ug/ml incubated for 48 hrs under dark condition by broth microdilution method relative to control; format: functional; conditions: ATCC 10231, 48 h, read-out: GI
In short: (§4)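 CLSI M27-A3 broth microdilution in RPMI-1640, DMSO ≤1%. Inoculum 1-5 × 10^3 CFU/mL. Incubated 48 h at 30 °C, dark. % inhibition = 100 − (OD405 test − sterility control)/(OD405 growth control − sterility control), with growth and sterility control wells. Triplicate.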

SNB-75 = assay: Growth inhibition of human SNB75 cells at 10 uM incubated for 48 hrs by sulforhodamine B assay; format: functional, cell-based; in short: as §3
MCF7 = assay: Growth inhibition of human MCF7 cells at 10 uM incubated for 48 hrs by sulforhodamine B assay; format: functional, cell-based; in short: as §2
Neisseria gonorrhoeae = assay: Antibacterial activity against beta lactamase positive Neisseria gonorrhoeae ATCC 31426 by oxidase test; format: functional
In short: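 Agar dilution MIC on GC agar with 1% isovitalex containing increasing compound concentrations. Plates inoculated with about 1×10^4 CFU (5 µL). MIC is the lowest concentration that inhibited growth, with growth confirmed by oxidase test. Run in duplicate, repeated at least three times.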

OVCAR-5 = assay: Growth inhibition of human OVCAR5 cells at 10 uM incubated for 48 hrs by sulforhodamine B assay; format: functional, cell-based; in short: as §2
SF-268 = assay: Growth inhibition of human SF268 cells at 10 uM incubated for 48 hrs by sulforhodamine B assay; format: functional, cell-based; in short: as §2
IGROV-1 = assay: Growth inhibition of human IGROV1 cells at 10 uM incubated for 48 hrs by sulforhodamine B assay; format: functional, cell-based; in short: as §2
Trypanosoma cruzi = assay: Antitrypanosomal activity against Trypanosoma cruzi Tulahuen intracellular amastigote harboring LacZ infected in human U937 cells after 72 hrs by CPRG/Nonidet reagent based spectrophotometric method; format: functional, cell-based; conditions: U-937, 72 h
In short: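 U-937 cells at 2.5 × 10^5 cells/mL in RPMI-1640 with 10% serum and 0.1 µg/mL PMA were infected with β-galactosidase-transfected Tulahuen epimastigotes at 5 parasites per cell. Infected cells were exposed to 50, 12.5, 3.125 and 0.78 µg/mL for 72 h. CPRG (100 uM) and 0.1% Nonidet P-40 were added for 3 h, read at 570 nm. EC50 by Probit. Triplicate, at least two experiments; benznidazole as reference.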

DU-145 = assay: Growth inhibition of human DU145 cells at 10 uM incubated for 48 hrs by sulforhodamine B assay; format: functional, cell-based; in short: as §1
NCI-H322M = assay: Growth inhibition of human NCI-H322M cells at 10 uM incubated for 48 hrs by sulforhodamine B assay; format: functional, cell-based; in short: as §2
U-937 = assay: Cytotoxicity against human U937 cells after 72 hrs by MTT assay; format: cell-based; conditions: u-937, 72 h
In short: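 Exponentially growing U-937 at 1 × 10^5 cells/mL in RPMI-1640 with 10% FBS were exposed to 200, 50, 12.5 and 3.125 µg/mL for 72 h at 37 °C, 5% CO2. MTT for 3 h, stopped with isopropanol/SDS, formazan read at 570 nm, blank-corrected. LC50 by Probit from % viability against untreated cells. Triplicate, at least two independent experiments.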

Leishmania panamensis = assay: Antileshmanial activity against EpiR/GFP fused Leishmania panamensis MHOM/CO/87/UA140 intracellular amastigotes infected in human […] cells after 72 hrs by flow cytometric method; format: functional, cell-based; conditions: MHOM/CO/87/UA140, 72 h
In short: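 PMA-treated U-937 cells (3 × 10^5 cells/mL) infected with stationary-phase GFP L. panamensis promastigotes (15:1), 3 h at 34 °C, then washed. After 24 h, compounds added at 50, 12.5, 3.125 and 0.78 µg/mL for 72 h at 37 °C. EC50 by Probit; triplicate, two experiments.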

SW-620 = assay: Growth inhibition of human SW620 cells at 10 uM incubated for 48 hrs by sulforhodamine B assay; format: functional, cell-based; in short: as §3
Candida albicans [2] = assay: Growth inhibition of Candida albicans ATCC 10231 at 62.5 ug/ml incubated for 48 hrs under dark condition by broth microdilution method relative to control; format: functional; conditions: ATCC 10231, 48 h, read-out: GI; in short: as §4
MOLT-4 = assay: Growth inhibition of human MOLT4 cells at 10 uM incubated for 48 hrs by sulforhodamine B assay; format: functional, cell-based; in short: as §2
COLO 205 = assay: Growth inhibition of human COLO205 cells at 10 uM incubated for 48 hrs by sulforhodamine B assay; format: functional, cell-based; in short: as §1
M14 = assay: Growth inhibition of human M14 cells at 10 uM incubated for 48 hrs by sulforhodamine B assay; format: functional, cell-based; in short: as §2
SK-MEL-2 = assay: Growth inhibition of human SK-MEL-2 cells at 10 uM incubated for 48 hrs by sulforhodamine B assay; format: functional, cell-based; in short: as §3
NCI-H460 = assay: Growth inhibition of human NCI-H460 cells at 10 uM incubated for 48 hrs by sulforhodamine B assay; format: functional, cell-based; in short: as §2
SR = assay: Growth inhibition of human SR cells at 10 uM incubated for 48 hrs by sulforhodamine B assay; format: functional, cell-based; in short: as §3
A549 = assay: Growth inhibition of human A549/ATCC cells at 10 uM incubated for 48 hrs by sulforhodamine B assay; format: functional, cell-based; in short: as §1
U-251 = assay: Growth inhibition of human U251 cells at 10 uM incubated for 48 hrs by sulforhodamine B assay; format: functional, cell-based; in short: as §3
TK-10 = assay: Growth inhibition of human TK10 cells at 10 uM incubated for 48 hrs by sulforhodamine B assay; format: functional, cell-based; in short: as §3

Row | SMILES | growth inhibition (GI) (BT-549) | growth inhibition (GI) (A498) | growth inhibition (GI) (NCI-H522) | growth inhibition (GI) (NCI-H23) | growth inhibition (GI) (SK-MEL-28) | inhibition of growth at 125 µg/mL (Candida albicans [1]) | growth inhibition (GI) (SNB-75) | growth inhibition (GI) (MCF7) | MIC (Neisseria gonorrhoeae) | growth inhibition (GI) (OVCAR-5) | growth inhibition (GI) (SF-268) | growth inhibition (GI) (IGROV-1) | EC50 (Trypanosoma cruzi) | growth inhibition (GI) (DU-145) | growth inhibition (GI) (NCI-H322M) | LC50 (U-937) | EC50 (Leishmania panamensis) | growth inhibition (GI) (SW-620) | inhibition of growth at 62.5 µg/mL (Candida albicans [2]) | growth inhibition (GI) (MOLT-4) | also measured
1 | COc1ccc(C2=NN(c3ccc(Cl)cc3)C(c3cccc(Nc4ccnc5cc(Cl)ccc45)c3)C2)cc1 (stereo not given) | inactive | inactive | inactive | inactive | inactive | 1.92% | inactive | inactive | > 1000 µg/mL | inactive | inactive | inactive | 44.6 µg/mL (≈ 82.6 µM) | inactive | inactive | > 200 µg/mL | 27.7 µg/mL (≈ 51.4 µM) | inactive | 5.46% | inactive | growth inhibition (GI) (COLO 205): inactive; growth inhibition (GI) (M14): inactive; growth inhibition (GI) (SK-MEL-2): inactive; growth inhibition (GI) (NCI-H460): inactive; growth inhibition (GI) (SR): inactive; growth inhibition (GI) (A549): inactive; growth inhibition (GI) (U-251): inactive; growth inhibition (GI) (TK-10): inactive
2 | Clc1ccc(C2=NN(c3ccc(Cl)cc3)C(c3cccc(Nc4ccnc5cc(Cl)ccc45)c3)C2)cc1 (stereo not given) | inactive | inactive | inactive | inactive | inactive | 19.9% | inactive | inactive | > 1000 µg/mL | inactive | inactive | inactive | 55.8 µg/mL (≈ 103 µM) | inactive | inactive | > 200 µg/mL | 91.4 µg/mL (≈ 168 µM) | inactive | 11.8% | inactive | growth inhibition (GI) (COLO 205): inactive; growth inhibition (GI) (M14): inactive; growth inhibition (GI) (SK-MEL-2): inactive; growth inhibition (GI) (NCI-H460): inactive; growth inhibition (GI) (SR): inactive; growth inhibition (GI) (A549): inactive; growth inhibition (GI) (U-251): inactive; growth inhibition (GI) (TK-10): inactive
3 | Clc1ccc(C2=NN(c3ccccc3)C(c3cccc(Nc4ccnc5cc(Cl)ccc45)c3)C2)cc1 (stereo not given) | inactive | inactive | inactive | inactive | inactive | 8.35% | inactive | inactive | > 1000 µg/mL | inactive | inactive | inactive | 16.2 µg/mL (≈ 31.8 µM) | inactive | inactive | > 200 µg/mL | 11.7 µg/mL (≈ 22.9 µM) | inactive | 7.77% | inactive | growth inhibition (GI) (COLO 205): inactive; growth inhibition (GI) (M14): inactive; growth inhibition (GI) (SK-MEL-2): inactive; growth inhibition (GI) (NCI-H460): inactive; growth inhibition (GI) (SR): inactive; growth inhibition (GI) (A549): inactive; growth inhibition (GI) (U-251): inactive; growth inhibition (GI) (TK-10): inactive
4 | Clc1ccc(C2=NN(c3cc(Cl)cc(Cl)c3)C(c3cccc(Nc4ccnc5cc(Cl)ccc45)c3)C2)cc1 (stereo not given) | inactive | inactive | inactive | inactive | inactive | 31.5% | inactive | inactive | > 1000 µg/mL | inactive | inactive | inactive | 19.1 µg/mL (≈ 33 µM) | inactive | inactive | > 200 µg/mL | 12 µg/mL (≈ 20.8 µM) | inactive | 13.8% | inactive | growth inhibition (GI) (COLO 205): inactive; growth inhibition (GI) (M14): inactive; growth inhibition (GI) (SK-MEL-2): inactive; growth inhibition (GI) (NCI-H460): inactive; growth inhibition (GI) (SR): inactive; growth inhibition (GI) (A549): inactive; growth inhibition (GI) (U-251): inactive; growth inhibition (GI) (TK-10): inactive
5 | COc1cc(C2=NN(c3ccc(Cl)cc3)C(c3cccc(Nc4ccnc5cc(Cl)ccc45)c3)C2)cc(OC)c1OC (stereo not given) | inactive | inactive | inactive | inactive | inactive | 16.7% | inactive | inactive | > 1000 µg/mL | inactive | inactive | inactive | 22.6 µg/mL (≈ 37.7 µM) | inactive | inactive | > 200 µg/mL | 21.3 µg/mL (≈ 35.5 µM) | inactive | 12.2% | inactive | growth inhibition (GI) (COLO 205): inactive; growth inhibition (GI) (M14): inactive; growth inhibition (GI) (SK-MEL-2): inactive; growth inhibition (GI) (NCI-H460): inactive; growth inhibition (GI) (SR): inactive; growth inhibition (GI) (A549): inactive; growth inhibition (GI) (U-251): inactive; growth inhibition (GI) (TK-10): inactive
